Test results: ChEMBL document CHEMBL2150885, “Dual anticoagulant/antiplatelet persulfated small molecules” (Eur J Med Chem, 2011)
Calls of active or inactive are those of the source. No cut-off for these calls is given here.

Columns and labels:
Plasma [1] = test: Anticoagulant activity in human plasma assessed as effect on APC level using CBS 42.46 as synthetic substrate at 1 x 10^-3 M; type: functional
Summary of the method: (§1)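 Compound in saline added to citrated human plasma. Protein C activated by a snake venom-derived activator; enzyme formed quantified by amidolytic activity on chromogenic substrate CBS 42.46. Calibration curve linear 3–150%; normal and pathological control plasmas verify accuracy. Compounds at 1 × 10⁻³ M.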

Platelet [2] = test: Antiplatelet activity against thrombin receptor-activating peptide-6-induced platelet aggregation in human blood at 6.25 x 10^-4 M measured for 6 mins by multiplate electrical impedance aggregometry; type: functional, cell-based
Summary of the method: (§2)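 Hirudin-anticoagulated (final […]) healthy-donor whole blood, used within 0.5–1 h. Compound in saline to final 6.25 × 10⁻⁴ M; saline control, acetylsalicylic acid 6.25 × 10⁻⁴ M reference. Blood mixed with saline at 37 °C for 180 s, then agonist at final TRAP-6 […], arachidonic acid 0.5 mM or ADP […]. Impedance recorded 6 min; AUC from mean of two curves, accepted if within 20%.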

Platelet [3] = test: Antiplatelet activity against arachidonic acid-induced platelet aggregation in human blood at 6.25 x 10^-4 M measured for 6 mins by multiplate electrical impedance aggregometry; type: functional, cell-based; summary of the method: as §2
Platelet [4] = test: Antiplatelet activity against adenosine diphosphate-induced platelet aggregation in human blood at 6.25 x 10^-4 M measured for 6 mins by multiplate electrical impedance aggregometry; type: functional, cell-based; summary of the method: as §2
MCF7 = test: Cytotoxicity against human ER-positive MCF7 cells at 1.5 x 10^-4 after 48 hrs; type: cell-based; conditions: mcf7, 48 h
NCI-H460 = test: Cytotoxicity against human NCI-H460 cells at 1.5 x 10^-4 after 48 hrs; type: cell-based; conditions: nci-h460, 48 h
[5] = Cytotoxicity against human A375-C5 cells at 1.5 x 10^-4 after 48 hrs; type: cell-based; conditions: a375-c5, 48 h
Plasma [6] = test: Anticoagulant activity in human plasma assessed as effect on APC level using CBS 42.46 as synthetic substrate; type: functional, cell-free; summary of the method: as §1
Plasma [7] = test: Anticoagulant activity in human plasma assessed as effect on prothrombin level by PT clotting time with factor II deficient plasma
Plasma [8] = test: Anticoagulant activity in human plasma assessed as effect on prothrombin level by PT clotting time with factor II deficient plasma at 1 x 10^-3 M
Mus musculus = species on record: Mus musculus; test: Acute hepatic toxicity in CD1 mouse; type: organism-based; conditions: in vivo
Plasma [9] = test: Anticoagulant activity in human plasma assessed as concentration required to double activated partial thromboplastin time; type: functional
Summary of the method: (§3)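 Pooled citrated human plasma; compounds in water (10% DMSO for some), final 5 × 10⁻³ to 0.05 × 10⁻³ M; heparin 0.1–10 UI/mL as reference. APTT, PT and TT measured on a coagulometer with commercial kits, clotting time in s. Duplicates repeated on three days (n = 6). Concentration doubling clotting time obtained by linear regression of each concentration-response curve.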

[10] = molecular target: Antithrombin-III (Bos taurus) (UniProt P41361); test: Inhibition of bovine antithrombin-3 at 1 x 10^-3 M
Chain of Antithrombin-III (Bos taurus) (P41361 whole entry): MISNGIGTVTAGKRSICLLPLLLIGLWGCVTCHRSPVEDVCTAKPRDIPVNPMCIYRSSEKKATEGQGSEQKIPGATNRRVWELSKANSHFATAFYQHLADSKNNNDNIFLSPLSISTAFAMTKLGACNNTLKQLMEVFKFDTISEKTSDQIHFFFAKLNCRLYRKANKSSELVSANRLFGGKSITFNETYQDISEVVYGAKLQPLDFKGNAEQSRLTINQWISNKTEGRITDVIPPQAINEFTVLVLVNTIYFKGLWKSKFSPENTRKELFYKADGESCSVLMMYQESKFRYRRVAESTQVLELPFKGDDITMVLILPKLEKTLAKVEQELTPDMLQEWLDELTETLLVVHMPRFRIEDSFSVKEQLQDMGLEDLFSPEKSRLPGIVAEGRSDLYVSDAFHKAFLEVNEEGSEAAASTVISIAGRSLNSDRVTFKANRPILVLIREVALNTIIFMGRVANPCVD

Plasma [11] = test: Anticoagulant activity in human plasma assessed as concentration required to double thrombin time at 5 x 10^-3 M; type: functional, cell-free; summary of the method: as §3
Plasma [12] = test: Anticoagulant activity in human plasma assessed as concentration required to double prothrombin time; type: functional; summary of the method: as §3
[13] = molecular target: Coagulation factor X (Homo sapiens) (UniProt P00742); test: Inhibition of human factor 10a using CH3SO2-D-Leu-Gly-Arg-pNA, AcOH as substrate at 1 x 10^-3 M by chromogenic substrate hydrolysis assay
Chain of Coagulation factor X (Homo sapiens) (P00742 41-179 limits assumed): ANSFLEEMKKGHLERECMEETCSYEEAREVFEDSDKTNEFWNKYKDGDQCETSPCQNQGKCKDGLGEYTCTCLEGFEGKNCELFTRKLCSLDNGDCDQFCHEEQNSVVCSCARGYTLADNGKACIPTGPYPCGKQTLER
Chain of Coagulation factor X (Homo sapiens) (P00742 235-488 limits assumed): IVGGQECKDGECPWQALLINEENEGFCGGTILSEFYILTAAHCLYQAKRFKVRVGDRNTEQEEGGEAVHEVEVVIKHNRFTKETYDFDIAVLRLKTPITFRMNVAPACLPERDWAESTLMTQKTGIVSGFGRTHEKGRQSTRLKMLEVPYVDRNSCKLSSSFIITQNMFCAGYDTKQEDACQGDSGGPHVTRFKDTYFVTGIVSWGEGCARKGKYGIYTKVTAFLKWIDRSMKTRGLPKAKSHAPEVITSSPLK
Summary of the method: (§4)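 Chromogenic hydrolysis in 50 mM Tris/HCl pH 8.3, 227 mM NaCl, 0.1% BSA, with and without bovine antithrombin III (1 U/mL final). Human factor Xa 0.5 U/mL with CBS 31.39 […], or human thrombin 0.06 U/mL with Chromozym TH […]. Absorbance at 405 nm, enzyme-free blank subtracted; initial slope vs water control gives % inhibition. Compounds at 1 × 10⁻³ M; n = 6.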

[14] = molecular target: Prothrombin (Homo sapiens) (UniProt P00734); test: Inhibition of human thrombin using Tosyl-Gly-Pro-Arg-p-nitroaniline as substrate at 1 x 10^-3 M by chromogenic substrate hydrolysis assay; summary of the method: as §4
Blood [15] = test: Anticoagulant activity in human whole blood assessed as clotting time at 6.25 x 10'4 M by thromboelastography assay; type: functional
Summary of the method: (§5)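 Citrated whole blood (citrate:blood 1:9) from healthy donors. Compound in saline diluted 1:16 into blood to final 3.12 × 10⁻⁴ or 6.25 × 10⁻⁴ M; saline control. Thromboelastography with intrinsic activator (InTEM); R clotting time and K clot formation time in s. Mean of three independent experiments in duplicate.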

Blood [16] = test: Anticoagulant activity in human whole blood assessed as clotting formation time at 6.25 x 10'4 M by InTEM-TEG assay; type: functional; summary of the method: as §5
[17] = Antiplatelet activity against collagen-ADP-activated platelet in human blood assessed as closure time at 6.25 x 10^-4 M; type: functional
Summary of the method: (§6)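 Healthy-donor whole blood collected into hirudin (final […]), analysed within 0.5–1 h. Closure time measured in a PFA-100 under high shear through an aperture, platelets activated by a collagen-coated membrane with ADP or epinephrine.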

[18] = Antiplatelet activity against collagen-epinephrine-activated platelet in human blood assessed as closure time at 6.25 x 10^-4 M; type: functional; summary of the method: as §6
Plasma [19] = test: Anticoagulant activity in human plasma assessed as concentration required to double thrombin time; type: functional; summary of the method: as §3
Blood [20] = test: Anticoagulant activity in human whole blood assessed as clotting time at 3.12 x 10'4 M by thromboelastography assay; type: functional; summary of the method: as §5
Blood [21] = test: Anticoagulant activity in human whole blood assessed as clotting formation time at 3.12 x 10'4 M by InTEM-TEG assay; type: functional; summary of the method: as §5
[22] = Metabolic stability of the compound in human plasma assessed as compound remaining after 3 hrs by IP-RP-HPLC analysis; type: ADME, cell-free; conditions: read-out: Stability
Summary of the method: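 Compound at 25 mM final in human plasma diluted 1:1 with PBS pH 7.4, shaken at 37 °C; sampled at 0 and 180 min, three independent samples. TBA buffer (pH 8) added for ion-pairing, quenched with 4× cold acetonitrile, centrifuged, filtered, dried, redissolved in mobile phase. Quantified by ion-pairing RP-HPLC on C-18, phosphate/TBA buffer:acetonitrile 55:45, 1.0 mL/min.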

inhibition [10] | inhibition [13] | inhibition [14] | Compound | Activity (Plasma [1]) | AUC (Platelet [2]) | AUC (Platelet [3]) | AUC (Platelet [4]) | Activity (MCF7) | Activity (NCI-H460) | Activity [5] | Activity (Plasma [6]) | Activity (Plasma [7]) | Activity (Plasma [8]) | Activity (Mus musculus) | 2aPTT (Plasma [9]) | Activity (Plasma [11]) | 2PT (Plasma [12]) | Activity (Plasma [12]) | Activity (Plasma [9]) | Time (Blood [15]) | further results
– | – | – | C[C@@H]1O[C@@H](OC[C@H]2O[C@@H](Oc3c(-c4ccc(OCCOS(=O)(=O)[O-])c(OCCOS(=O)(=O)[O-])c4)oc4cc(OCCOS(=O)(=O)[O-])cc(O)c4c3=O)[C@H](OS(=O)(=O)[O-])[C@@H](OS(=O)(=O)[O-])[C@@H]2OS(=O)(=O)[O-])[C@H](OS(=O)(=O)[O-])[C@H](OS(=O)(=O)[O-])[C@H]1OS(=O)(=O)[O-].[Na+].[Na+].[Na+].[Na+].[Na+].[Na+].[Na+].[Na+].[Na+] | 38.5% | 840 AU.min | 330 AU.min | 330 AU.min | Non-toxic | Non-toxic | Non-toxic | Dose-dependent effect | Dose-dependent effect | 10.9% | – | – | – | – | – | – | – | –
– | – | – | C[C@@H]1O[C@@H](OC[C@H]2O[C@@H](Oc3c(-c4ccc(OS(=O)(=O)[O-])c(OS(=O)(=O)[O-])c4)oc4cc(OS(=O)(=O)[O-])cc(OS(=O)(=O)[O-])c4c3=O)[C@H](OS(=O)(=O)[O-])[C@@H](OS(=O)(=O)[O-])[C@@H]2OS(=O)(=O)[O-])[C@H](OS(=O)(=O)[O-])[C@H](OS(=O)(=O)[O-])[C@H]1OS(=O)(=O)[O-].[Na+].[Na+].[Na+].[Na+].[Na+].[Na+].[Na+].[Na+].[Na+].[Na+] | 28.5% | 950 AU.min | 215 AU.min | 230 AU.min | Non-toxic | Non-toxic | Non-toxic | Dose-dependent effect | Dose-dependent effect | 9% | Non-toxic | – | – | – | – | – | – | –
– | – | – | COc1ccc(-c2cc(=O)c3c(O)cc(O[C@@H]4O[C@H](CO[C@@H]5O[C@@H](C)[C@H](OS(=O)(=O)[O-])[C@@H](OS(=O)(=O)[O-])[C@H]5OS(=O)(=O)[O-])[C@@H](OS(=O)(=O)[O-])[C@H](OS(=O)(=O)[O-])[C@H]4OS(=O)(=O)[O-])cc3o2)cc1O.[Na+].[Na+].[Na+].[Na+].[Na+].[Na+] [HEXASULFATED DIOSMIN] | 87% | 1090 AU.min | 340 AU.min | 200 AU.min | Non-toxic | Non-toxic | Non-toxic | – | – | 54% | Non-toxic | 4.35 ×10⁻⁴ M | – | – | – | – | – | –
inactive | inactive | inactive | O=c1ccc2cc(O[C@@H]3O[C@H](COS(=O)(=O)[O-])[C@@H](OS(=O)(=O)[O-])[C@H](OS(=O)(=O)[O-])[C@H]3OS(=O)(=O)[O-])c(OS(=O)(=O)[O-])cc2o1.[Na+].[Na+].[Na+].[Na+].[Na+] [ESCULIN PERSULFATE] | 87% | 890 AU.min | 980 AU.min | 980 AU.min | Non-toxic | Non-toxic | Non-toxic | – | – | 64.5% | – | 0.309 mM | inactive | > 5 mM | Dose-dependent effect | Dose-dependent effect | 340 s | Time (Blood [16]): 95 s
inactive | inactive | inactive | O=C1O[C@H]([C@H](COS(=O)(=O)[O-])OS(=O)(=O)[O-])C(OS(=O)(=O)[O-])=C1OS(=O)(=O)[O-].[Na+].[Na+].[Na+].[Na+] [ASCORBIC ACID PERSULFATE] | 94% | 1100 AU.min | 905 AU.min | 680 AU.min | – | – | – | – | – | 91.5% | – | 0.315 mM | inactive | > 5 mM | Dose-dependent effect | Dose-dependent effect | 205 s | Time (Blood [16]): 84 s; Time [17]: 106 s; Time [18]: 121 s
inactive | inactive | inactive | O=S(=O)([O-])OC[C@H]1O[C@@H](Oc2cc(/C=C/c3ccc(OS(=O)(=O)[O-])cc3)cc(OS(=O)(=O)[O-])c2)[C@H](OS(=O)(=O)[O-])[C@@H](OS(=O)(=O)[O-])[C@@H]1OS(=O)(=O)[O-].[Na+].[Na+].[Na+].[Na+].[Na+].[Na+] | 50.5% | 1020 AU.min | 400 AU.min | 173 AU.min | Non-toxic | Non-toxic | Non-toxic | Dose-dependent effect | Dose-dependent effect | 12% | – | 0.146 mM | – | 1.77 mM | Dose-dependent effect | Dose-dependent effect | – | Activity (Plasma [19]): Dose-dependent effect; Activity (Plasma [19]; record 2): 1.95 mM; Time (Blood [20]): 447 s; Time (Blood [21]): 136 s; Time [17]: 212 s; Time [18]: 273 s; remaining at 3 h [22]: 95%
